The series deals with MS2 coat protein. The series is described as follows: apparent Kd, MS2 coat protein; higher = weaker binding; RNA-MaP array; FMN 200 µM where present. In outline: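 Apparent Kd: the median of filtered binding-curve fits from single clusters. Designs were transcribed on Illumina sequencing-chip clusters by stalled E. coli RNA polymerase and titrated with SNAP-549-labelled MS2 coat protein from 0.7 or 1.5 nM, doubling to 3 µM, in 100 mM Tris-HCl pH 7.5, 80 mM KCl, 4 mM MgCl2, BSA, DTT, yeast tRNA and Tween-20. Each series ran without and then with constant ligand, and green signal was normalised to red-channel RNA signal and control-cluster median Fmax.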

The mark [1] stands for this setting: designed as: ON switch for flavin mononucleotide, no ligand.
The mark [2] stands for this setting: ligand present: flavin mononucleotide, designed as: ON switch for flavin mononucleotide.
Setting [3] is: designed as: OFF switch for flavin mononucleotide, no ligand.
[4] abbreviates: ligand present: flavin mononucleotide, designed as: OFF switch for flavin mononucleotide.

As usually defined, the apparent Kd is the concentration giving half-maximal binding under the conditions of the assay. “GGGUGAUCCUUAGGAUAUCCCGCGCCAAAGUGCGUUUAUACUACAUGAGGAUCACCCAUGUAACGGGAGAAGGGAGGAAGCCCG”: the “apparent Kd” value under setting [1] was 11 nM and the “apparent Kd” value under setting [2] was 4.31 nM.

For “GGAAAACAUGAGGAUCACCCAUGUGAGGAUAUCGAUGUCCAGGGCCUGCUGCGGGACUCGAGAAGGCAGUGGGA”, the “apparent Kd” value under setting [3] turned out to be 41.2 nM and the “apparent Kd” value under setting [4] turned out to be 21.7 nM. With “UAGAAGUCAGGAUAUCCAUGGCGGCACUUGCGUGGUGGCGUGGAGAAGGGACAUGAGGAUCACCCAUGUAAAGC”, the “apparent Kd” value is 48.7 nM under setting [3] and 37 nM under setting [4]. For “ACCUUACAUGAGGAUCACCCAUGUCAGGAUAUCUCGGGCGACCGAGGGCCGGCCGCCCAGAGAAGGGACGAGGA”, in that order: 12.5 nM and 13.9 nM. Turning to “AACUAGUGAGGAUAUACAUGAGGAUCACCCAUGUACGUCGUGGGUAGAAAACAAGUCAGUAGAAGGUGCUAGAC”, the “apparent Kd” value by setting is: under setting [3], 157 nM; under setting [4], 248 nM. For “UCUGAUUGGUGAGGAUAUACAUAAUUUAUAACUGUAGAAGGCACAAACCUCAAGACAUGAGGAUCACCCAUGUGGUAUUUAGAU”, in that order: 285 nM and 475 nM. In the case of “GCUGUCGCAUGAGGAUAUGGUCUGCUUUGCAGACCAGAAGGCAUGUCAAUAGACAUGAGGAUCACCCAUGUAGUUAAGACAGCA”, the “apparent Kd” value turned out to be 766 nM under setting [1] and 46.6 nM under setting [2]. On to “GUUUCACAUGAGGAUCACCCAUGUGAGGAUAUCGAUUUGUUAACCGUAGUUAAUAGAUCGAGAAGGCGCGUGAU”, for which the “apparent Kd” value turned out to be 70.6 nM under setting [3] and 68.8 nM under setting [4]. Take “ACGUCGAGCCAGAAGGCAACAUGAGGAUCACCCAUGUAGUCCGGCUCGUGUUGAGGAUAUGGCACCCGCGCUGAAGGCGCAGGU”: the “apparent Kd” value is 5.43 nM under setting [3] and 7.55 nM under setting [4]. “AAUCAUGUCCGAGGAUAUCUGGAAACAUUUUCAAGAGAAGGCGGACAUGAGGAUCACCCAUGUCUCUCCUCAUCAACUACAAAU”: the “apparent Kd” value is, setting by setting: under setting [3], 14.6 nM; under setting [4], 89 nM. Take “AUCAGCUCGCCAGGAUAUACGUCACUGCGUCAGCAGUGUGGUAAGAUCACAUGAGGAUCACCCAUGUAGAAGGGACGAGCUGAU”: the “apparent Kd” value is, setting by setting: under setting [3], 10.3 nM; under setting [4], 69.2 nM.

As for “AAUAAACUCACAGGAUAUAGCAUAGGUCGCGUGAACUUACAGGCGACUAUGCUAGAAGGGUGACCACAUGAGGAUCACCCAUGU”, the “apparent Kd” value reads like this: under setting [1], 734 nM; under setting [2], 145 nM. For the sequence “ACUGGAGCAGGAUAUAUAUGACGUGCUUCGGCACGAAGAUCACAUGAGGAUCACCCAUGUAGAAGGGCUCCAGU”, the “apparent Kd” value is, setting by setting: under setting [3], 106 nM; under setting [4], 813 nM. Turning to “AUUGCCUUUGUCAGGAUAUCUGAGGUCGAAAGUGAAGAGAAGGGACAUGAGGAUCACCCAUGUAGUGGUACGCA”, the “apparent Kd” value amounted to 144 nM under setting [3] and 431 nM under setting [4]. On to “GGUCGUCACAUUUACAUGAGGAUCACCCAUGUCGAAAGACAUGAGGAUAUGCUACCUAAUUGGUAGCAGAAGGCAUGGACGACC”, for which the “apparent Kd” value worked out at 455 nM under setting [1] and 234 nM under setting [2]. With “GGUUGUCAUCGUCAUCCUUUCUGUACAUGAGGAUCACCCAUGUAGGAUAUGCUGCUCUCGGUGUGGCAGAAGGGCGUGUGUGUU”, the “apparent Kd” value came to 40.5 nM under setting [3] and 50.2 nM under setting [4].

As to “AACAAGCAAGGAUAUACAUGAGGAUCACCCAUGUCGUCUAAACGUACAUGCUACUCUUGUAGAAGGUGCAAAAU”, the “apparent Kd” value stood at 129 nM under setting [3] and 537 nM under setting [4]. With “CUUUCGUGAGGAUAUGUGGCUUCGAUCGUAAAAUCGAGGCUACAGAAGGCACAUGAGGAUCACCCAUGUUCCUC”, the “apparent Kd” value came out at 36.2 nM under setting [3] and 528 nM under setting [4]. Take “GCACUCAAGUUAGGAUAUGGACCAGAAACUGGUCCAGAAGGAACAUGGGAACAUGAGGAUCACCCAUGUUCCAGAAACGAGUGC”: the “apparent Kd” value is, setting by setting: under setting [1], 840 nM; under setting [2], 186 nM. Take “UUACUAUUACAGAAGGUUAAAUAAUAUAUAAAUGAAGGAUAUGUGACAUGAGGAUCACCCAUGUUUCACCCACAUGAGGAUCAC”: the “apparent Kd” value is, setting by setting: under setting [3], 12.1 nM; under setting [4], 13.3 nM. Take “UUGGAGUACGUAGGAUAUGUAGGAUAUUCCUACAUGAGGAUCACCCAUGUAUGAAUGGAAGAAGGACAGAAGGACGUGCUCCAU”: the “apparent Kd” value is, setting by setting: under setting [1], 19.8 nM; under setting [2], 13.9 nM. For “AGCGUACAUGUUAGGAUAUGCUGUAGGAAUACUCAGCAGAAGGAACAUGAGGAUCACCCAUGUUUGUCCGUUCU”, the “apparent Kd” value stood at 14.5 nM under setting [3] and 23.9 nM under setting [4]. With “GUACAGUAGUGAGGAUAUACGAGAUCGAUAGAUCGGCGAUCCAUUUAUACAUGAGGAUCACCCAUGUAGAAGGCACUUCUGUAC”, the “apparent Kd” value under setting [3] is 5.73 nM and the “apparent Kd” value under setting [4] came out at 61.7 nM.

For the sequence “UAAUCUGGUCAGGAUAUCGGUGCACAGUGCACAGGAGAAGGGACCACAUGAGGAUCACCCAUGUAGGCUCUCCU”, the “apparent Kd” value by setting is: under setting [3], 17.8 nM; under setting [4], 24.4 nM. For “CUUUUGUGAGGAUAUCAGUAGUAUAAAAAUAAAAUUACUACUGAGAAGGCACAUGAGGAUCACCCAUGUUCCUC”, the “apparent Kd” value came to 39 nM under setting [3] and 226 nM under setting [4]. In the case of “GCGCCUCAGAACAUGAGGAUCACCCAUGUGCUGCGGGCGCCGUAGGAUAUGAUGGUACGCUACCAUCAGAAGGAUGAUGGUACC”, the “apparent Kd” value under setting [2] was 5.02 nM. Consider “CGAACUAAGUAGAAGGCUGUCUUAAAAUAGGACAGAGGAUAUACAUGAGGAUCACCCAUGUACUCCUUUAAUAAGUUCGAAAUA”, for which the “apparent Kd” value under setting [3] is 5.22 nM and the “apparent Kd” value under setting [4] is 6.13 nM.

As for “UAAUAAAGUGUGAGGAUAUGCUGGUCGAUAGAUCAGCAGAAGGCACAUGAGGAUCACCCAUGUAAUAUAUUUUA”, the “apparent Kd” value stood at 57.9 nM under setting [3] and 247 nM under setting [4]. In the same order, the values of “UAUAUAUAGUAAGGAUAUGUAAUUAUUCUAUAAACAGAAGGUACUGACAUGAGGAUCACCCAUGUUUUAGUGUGGGCAUGUAGA” are 43.4 nM and 46 nM. In the same order, the values of “AAGAGUGCAGGAUAUACUUGGUAGGGUAAGAUGAGUGAGUGACAUGAGGAUCACCCAUGUAGAAGGGCAGAGAG” are 121 nM and 132 nM. Turning to “GCGACGGCGAAAGGAUAUCAAAAUCAACAGUGUUGAGAAGGUUCUCCGAGGGUCGCACAUGAGGAUCACCCAUGUCGCGAAUCU”, the “apparent Kd” value by setting is: under setting [1], 13.1 nM; under setting [2], 10.3 nM.

With “ACAUGAGGAUCACCCAUGUGGAGUGAAGAAGGUGGUUACUUAAGACUCUCCCAUGUACUUAGGACUGAGGAUAUUCUAAUAUUU”, the “apparent Kd” value reads like this: under setting [1], 82.3 nM; under setting [2], 45.9 nM. Regarding “GCGUGACAUGAGGAUCACCCAUGUGAGGAUAUCUGGAUACUCUUUAUUUUAGAUAUCCAGAGAAGGCACAUGCU”, the “apparent Kd” value was determined as 217 nM under setting [3] and 151 nM under setting [4]. Consider “CAGUACUGAGGAUAUACAUGAGGAUCACCCAUGUGUUCCAGCUAGGAAGCUAGCAAAAGUAGAAGGCAGUACUG”, for which the “apparent Kd” value was 26.2 nM under setting [3] and 276 nM under setting [4]. For the sequence “GUAGCAUACCGAGGAUAUUCGUCCGGAUUACGGACAUGAGGAUCACCCAUGUGGCGAAAGCCUUGGGAGAAGGCGGAAUGCUAC”, the “apparent Kd” value amounted to 732 nM under setting [1] and 247 nM under setting [2]. For “GCUCGAUGUGCUGAAAACAUGAGGAUCACCCAUGUAGAUGAUCAGGAUAUUUACGUGCUUUAUGUAGAGAAGGGAUCAUCGAGC”, in that order: 64 nM and 27.7 nM. In the same order, the values of “GCGCAUUUAAGAUUUAUAUAAUUGUCAGAAGGUGAAAAGACGACAUGAGGAUCACCCAUGUAAUUCAAGGAUAUGAUUUAGCGC” are 34.3 nM and 13.3 nM.
